Data as given in ChEMBL document CHEMBL1146240 (J Med Chem, 2007).
Activity calls are given as the source filed them. No cut-off for these calls is given here.

Assays:
[1] = Cytotoxicity against HECPP cells assessed as reduction of cell viability at 600 ug/mL after 24 hrs by MTT assay; assay type: cell-based; settings: mouse
Summary of the method: (§1)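 HECPP murine endothelial cells in M199 with 10% FCS, 37 °C, 5% CO₂. Seeded at 10⁵ cells/well, incubated overnight, then exposed to compound for 24 h. MTT added for 2 h and formazan dissolved in 0.04 N HCl/isopropanol. Absorbance read at 550 nm with 630 nm reference, expressed as percent of metabolically active cells.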

HECPP [2] = assay: Activation of NF-kappaB in HECPP cells at 300 ug/mL; assay type: functional, cell-based; settings: Mus musculus
Summary of the method: (§2)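 HECPP murine endothelial cells (2.5 × 10⁷) exposed to compound for 2 h. Nuclear extracts prepared, and 5 µg nuclear protein incubated with poly(dI/dC) on ice for 10 min. A ³²P-labeled κ-enhancer NF-κB consensus oligonucleotide was then added. Complexes were resolved on a 4% polyacrylamide gel in 0.25× TBE at 150 V for 2 h, then read by autoradiography (EMSA).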

HECPP [3] = assay: Activation of NF-kappaB in HECPP cells at 1000 ug/mL; assay type: functional, cell-based; settings: Mus musculus; summary of the method: as §2
Splenocyte [4] = assay: Induction of TNF secretion in mouse splenocytes at 100 ug/mL after 4 hrs; assay type: functional
Summary of the method: (§3)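 Primary male mouse splenocytes, RBC-lysed, plated at 3 × 10⁶ cells/well in Alpha-MEM with 10% FCS. Treated with compound for 4 h at 37 °C. Supernatant TNF measured by ELISA, each sample in duplicate, with triplicate wells per condition. Mean ± SEM reported.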

MC-38 (Mus musculus) [5] = assay: Induction of hemorrhagic necrosis in colon 38 tumor bearing C57B1/6 mouse at 200 mg/kg, ip after 24 hrs relative to control; settings: route intraperitoneal
HECPP [6] = assay: Activation of NF-kappaB in HECPP cells at 10 ug/mL; assay type: functional, cell-based; settings: Mus musculus; summary of the method: as §2
Splenocyte [7] = assay: Induction of TNF secretion in mouse splenocytes at 10 ug/mL after 4 hrs; assay type: functional; summary of the method: as §3
MC-38 (Mus musculus) [8] = assay: Induction of hemorrhagic necrosis in colon 38 tumor bearing C57B1/6 mouse at 25 mg/kg, ip after 24 hrs relative to control; settings: route intraperitoneal
[9] = Cytotoxicity against HECPP cells assessed as reduction of cell viability at 300 ug/mL after 24 hrs by MTT assay; assay type: cell-based; settings: mouse; summary of the method: as §1
HECPP [10] = assay: Activation of NF-kappaB in HECPP cells at 30 ug/mL; assay type: functional, cell-based; settings: Mus musculus; summary of the method: as §2
Splenocyte [11] = assay: Induction of TNF secretion in mouse splenocytes at 30 ug/mL after 4 hrs; assay type: functional; summary of the method: as §3
[12] = Induction of TNF production in murine splenocytes at 100 ug/mL
MC-38 (Mus musculus) [13] = assay: Induction of hemorrhagic necrosis in colon 38 tumor bearing C57B1/6 mouse at 190 mg/kg, ip after 24 hrs relative to control; settings: route intraperitoneal

For `[N-]=[N+]=Nc1cccc2c(=O)c3cccc(CC(=O)O)c3oc12`, the Activity [1] was 50%, the Activity (HECPP [2]) was “Active” and the Activity (HECPP [3]) was “Active”. The Activity (Splenocyte [4]) was 110 pg/mL and the Activity (MC-38 (Mus musculus) [5]) was >95%.
In the case of `Cc1ccc2c(=O)c3cccc(CC(=O)O)c3oc2c1C` [VADIMEZAN], the Activity (HECPP [6]) is reported as “Active”, the Activity (Splenocyte [7]) is reported as 180 pg/mL and the Activity (MC-38 (Mus musculus) [8]) is reported as >95%.
For `Cc1ccc2c(=O)c3cccc(CC(=O)O)c3oc2c1N=[N+]=[N-]`, the Activity [9] was 50%, the Activity (HECPP [10]) was “Active” and the Activity (Splenocyte [11]) was <50 pg/mL. The TNF production [12] was <50 pg/mL and the Activity (MC-38 (Mus musculus) [13]) was >95%.
